According to ChEMBL document CHEMBL3997852, “Discovery of Fluorine-Containing Benzoxazinyl-oxazolidinones for the Treatment of Multidrug Resistant Tuberculosis” (ACS Med Chem Lett, 2017):
pIC50: −log10 of the molar value. ≈ marks a conversion by molar mass, not a printed value.

Assays:
[1] = tested on: Mycobacterium tuberculosis; assay: Antitubercular activity against Mycobacterium tuberculosis H37Rv after 7 days by microplate alamar blue assay; assay type: functional; conditions: 168 h
Procedure, shortened: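 Microplate alamar blue assay on M. tuberculosis H37Rv. The MIC is the lowest concentration that reduces fluorescence by ≥90% relative to the mean of replicate bacterium-only controls.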

Vero = assay: Cytotoxicity against African green monkey Vero cells assessed as growth inhibition after 48 hrs by MTT assay; assay type: ADME, cell-based; conditions: Chlorocebus sabaeus
[2] = Selectivity index, ratio of IC50 for African green monkey Vero cells to MIC for Mycobacterium tuberculosis H37Rv
HepG2 = assay: Cytotoxicity against human HepG2 cells after 48 hrs by MTT assay; conditions: HepG2, 48 h
H9c2 = assay: Inhibition of mitochondrial protein synthesis in rat H9c2 cells after 5 days by In-Cell ELISA; conditions: H9c2, 120 h
[3] = Metabolic stability in CD1 mouse liver microsomes assessed as compound remaining at 0.1 uM in presence of NADPH after 30 mins by LC/MS method; assay type: ADME, microsome; conditions: read-out: Stability
Liver [4] = assay: Metabolic stability in CD1 mouse liver microsomes at 0.1 uM in absence of NADPH after 30 mins by LC/MS method; assay type: ADME, microsome; conditions: 0.5 h
[5] = Metabolic stability in human liver microsomes assessed as compound remaining at 0.1 uM in presence of NADPH after 30 mins by LC/MS method; assay type: ADME, microsome; conditions: read-out: Stability
Liver [6] = assay: Metabolic stability in human liver microsomes at 0.1 uM in absence of NADPH after 30 mins by LC/MS method; assay type: ADME, microsome; conditions: 0.5 h
[7] = Cmax in Balb/c mouse at 100 mg/kg, po measured over 24 hrs by LC/TSQ quantum access mass spectrometric method; assay type: ADME, organism-based; design: dose 100 mg/kg, route oral; conditions: in vivo
[8] = Cmax in Balb/c mouse at 10 mg/kg, iv measured over 24 hrs by LC/TSQ quantum access mass spectrometric method; assay type: ADME, organism-based; design: dose 10 mg/kg, route intravenous; conditions: in vivo
[9] = Tmax in Balb/c mouse at 100 mg/kg, po measured over 24 hrs by LC/TSQ quantum access mass spectrometric method; assay type: ADME, organism-based; conditions: in vivo
[10] = Tmax in Balb/c mouse at 10 mg/kg, iv measured over 24 hrs by LC/TSQ quantum access mass spectrometric method; assay type: ADME, organism-based; conditions: in vivo
[11] = Plasma elimination half life in Balb/c mouse at 100 mg/kg, po measured over 24 hrs by LC/TSQ quantum access mass spectrometric method; assay type: ADME, organism-based; conditions: read-out: beta t1/2 (converted)
[12] = Plasma elimination half life in Balb/c mouse at 10 mg/kg, iv measured over 24 hrs by LC/TSQ quantum access mass spectrometric method; assay type: ADME, organism-based; conditions: read-out: beta t1/2 (converted)
[13] = AUC (0 to infinity) in Balb/c mouse at 100 mg/kg, po measured over 24 hrs by LC/TSQ quantum access mass spectrometric method; assay type: ADME, organism-based; design: dose 100 mg/kg, route oral, time infinity; conditions: in vivo
[14] = AUC (0 to infinity) in Balb/c mouse at 10 mg/kg, iv measured over 24 hrs by LC/TSQ quantum access mass spectrometric method; assay type: ADME, organism-based; design: dose 10 mg/kg, time infinity, route intravenous; conditions: in vivo
[15] = MRT in Balb/c mouse at 100 mg/kg, po measured over 24 hrs by LC/TSQ quantum access mass spectrometric method; assay type: ADME, organism-based; conditions: in vivo
[16] = MRT in Balb/c mouse at 10 mg/kg, iv measured over 24 hrs by LC/TSQ quantum access mass spectrometric method; assay type: ADME, organism-based; conditions: in vivo
[17] = Clearance in Balb/c mouse at 10 mg/kg, iv measured over 24 hrs by LC/TSQ quantum access mass spectrometric method; assay type: ADME, organism-based; conditions: in vivo
[18] = Oral bioavailability in Balb/c mouse at 100 mg/kg measured over 24 hrs by LC/TSQ quantum access mass spectrometric method; assay type: ADME, organism-based; conditions: in vivo
[19] = Elimination half life in CD1 mouse at 10 mg/kg, po measured over 24 hrs by HPLC/MS/MS method; assay type: ADME, organism-based; conditions: in vivo, read-out: beta t1/2

Row | Structure (SMILES) | MIC90 [1] [µg/mL] | IC50 (Vero) [µg/mL] | selectivity ratio [2] | also measured
1 | O=C(NC[C@@H]1OC(=O)N2c3cc(F)c(C4=CCN(CCO)CC4)cc3OC[C@@H]12)C1CCC1 | 1.1 (≈ 2.48 µM) | > 64 | 58 | 
2 | O=C1O[C@@H](CNc2ccon2)[C@@H]2COc3cc(C4=CCN(CCO)CC4)c(F)cc3N12 | 0.98 (≈ 2.28 µM) | > 64 | 65 | 
3 | CC(=O)NC[C@@H]1OC(=O)N2c3ccc(C4=CCN(CCO)CC4)cc3OC[C@@H]12 | 2.65 (≈ 6.83 µM) | 26.8 (≈ 69.1 µM) | 10 | 
4 | COC(=O)NC[C@@H]1OC(=O)N2c3cc(F)c(C4=CCN(C(=O)CO)CC4)cc3OC[C@@H]12 | 0.999 (≈ 2.29 µM) | > 64 | 64 | 
5 | O=C(CO)N1CC=C(c2cc3c(cc2F)N2C(=O)O[C@@H](Cn4ccnn4)[C@@H]2CO3)CC1 | 10.9 (≈ 25.4 µM) |  |  | 
6 | CC(=O)NC[C@@H]1OC(=O)N2c3cc(F)c(C4CCN(CCO)CC4)cc3OC[C@@H]12 | 14.6 (≈ 35.8 µM) |  |  | 
7 | O=C(CO)N1CC=C(c2cc3c(cc2F)N2C(=O)O[C@@H](COc4ccon4)[C@@H]2CO3)CC1 | > 32 |  |  | 
8 | O=C(NC[C@@H]1OC(=O)N2c3cc(F)c(C4=CCN(CCO)CC4)cc3OC[C@@H]12)C1CC1 | 0.473 (≈ 1.1 µM) | > 64 | 135 | 
9 | CC(=O)NC[C@@H]1OC(=O)N2c3cc(F)c(C4=CCN(CCO)CC4)cc3OC[C@@H]12 | 0.578 (≈ 1.43 µM) | > 64 | 111 | 
10 | CC(=O)NC[C@@H]1OC(=O)N2c3cc(F)c(C4=CCN(C(=O)CO)CC4)cc3OC[C@@H]12 | 0.391 (≈ 0.932 µM) | > 64 |  | IC50 (HepG2): > 64 µg/mL; pIC50 (H9c2): 5.04; remaining at 0.5 h, 0.1 µM [3]: 102%; Stability (Liver [4]): Stable; remaining at 0.5 h, 0.1 µM [5]: 103%; Stability (Liver [6]): Stable; Cmax [7]: 30000 ng/mL; Cmax [8]: 11400 ng/mL; Tmax [9]: 2 h; Tmax [10]: 1.8 min; half-life [11]: 4.22 h; half-life [12]: 8.23 h; AUC(0-inf) [13]: 122000 ng·h/mL; AUC(0-inf) [14]: 12000 ng·h/mL; MRT [15]: 4.12 h; MRT [16]: 2.54 h; clearance [17]: 13.9 mL/min/kg; bioavailability [18]: 102%
11 | O=C(NC[C@@H]1OC(=O)N2c3cc(F)c(C4=CCN(C(=O)CO)CC4)cc3OC[C@@H]12)C1CC1 | 1.87 (≈ 4.19 µM) | > 64 | 34 | 
12 | CCC(=O)N1CC=C(c2cc3c(cc2F)N2C(=O)O[C@@H](CNC(C)=O)[C@@H]2CO3)CC1 | 6.36 (≈ 15.2 µM) |  |  | 
13 | O=C(CO)N1CC=C(c2cc3c(cc2F)N2C(=O)O[C@@H](CNc4ccon4)[C@@H]2CO3)CC1 | 1.04 (≈ 2.35 µM) | > 64 | 61 | 
14 | COC(=O)NC[C@@H]1OC(=O)N2c3cc(F)c(C4=CCN(CCO)CC4)cc3OC[C@@H]12 | 2.22 (≈ 5.27 µM) | 57.4 (≈ 136 µM) | 26 | 
15 | CC(=O)NC[C@@H]1OC(=O)N2c3cc(F)c(C4=CCN(C(=O)[C@@H](O)CO)CC4)cc3OC[C@@H]12 | 0.483 (≈ 1.07 µM) | > 64 | 133 | 
16 | CC(=O)NC[C@@H]1OC(=O)N2c3cc(F)c(C4=CCN(C(=O)C5CCCC5)CC4)cc3OC[C@@H]12 | 7.94 (≈ 17.4 µM) |  |  | 
17 | O=C1O[C@@H](Cn2ccnn2)[C@@H]2COc3cc(C4=CCN(CCO)CC4)c(F)cc3N12 | 7.96 (≈ 19.2 µM) |  |  | 
18 | O=C(NC[C@@H]1OC(=O)N2c3cc(F)c(C4=CCN(C(=O)CO)CC4)cc3OC[C@@H]12)C1CCC1 | 1.68 (≈ 3.66 µM) | > 64 | 39 | 
19 | CC(=O)NC[C@@H]1OC(=O)N2c3ccc(C4=CCN(C(=O)CO)CC4)cc3OC[C@@H]12 | 0.725 (≈ 1.81 µM) | 13.8 (≈ 34.3 µM) | 19 | 
20 | CC(=O)NC[C@@H]1OC(=O)N2c3cc(F)c(C4=CCN(C(=O)CN)CC4)cc3OC[C@@H]12.Cl | 0.732 | > 64 | 87 | 
21 | CC(=O)NC[C@@H]1OC(=O)N2c3cc(F)c(C4CCN(C(=O)CO)CC4)cc3OC[C@@H]12 | 3.81 (≈ 9.05 µM) | > 64 | 17 | 
22 | O=C(CO)N1CC=C(c2cc3c(cc2F)N2C(=O)O[C@@H](CNC(=O)C(F)(F)F)[C@@H]2CO3)CC1 | 1.16 (≈ 2.45 µM) | > 64 | 55 | 
23 | O=C1O[C@@H](CNC(=O)C(F)(F)F)[C@@H]2COc3cc(C4=CCN(CCO)CC4)c(F)cc3N12 | 1.92 (≈ 4.17 µM) | > 64 | 33 | 
24 | CC(=O)NC[C@@H]1OC(=O)N2c3cc(F)c(C4=CCN(C(=O)[C@@H]5CCCN5)CC4)cc3OC[C@@H]12.Cl | 7.12 |  |  | 
25 | CC(=O)NC[C@@H]1OC(=O)N2c3cc(F)c(C4=CCN(C(=O)[C@@H]5CCCO5)CC4)cc3OC[C@@H]12 | 5.53 (≈ 12 µM) |  |  | 
26 | CC(=O)NC[C@@H]1OC(=O)N2c3cc(F)c(C4=CCN(C(=O)C5CC5)CC4)cc3OC[C@@H]12 | 6.4 (≈ 14.9 µM) |  |  | 
27 | NNC(=O)c1ccncc1 [ISONIAZID] | 0.037 (≈ 0.27 µM) |  |  | 
28 | CC(=O)NC[C@H]1CN(c2ccc(N3CCOCC3)c(F)c2)C(=O)O1 [LINEZOLID] | 0.304 (≈ 0.901 µM) | > 64 | 197 | pIC50 (H9c2): 5.06; half-life [19]: < 1 h
29 | O=C([C@@H](O)CO)N1CC=C(c2c(F)cc(N3C[C@H](COc4ccon4)OC3=O)cc2F)CC1 [POSIZOLID] | 1.02 (≈ 2.2 µM) | > 64 | 62 | 
30 | CO[C@H]1/C=C/O[C@@]2(C)Oc3c(C)c(O)c4c(O)c(c(/C=N/N5CCN(C)CC5)c(O)c4c3C2=O)NC(=O)/C(C)=C\C=C\[C@H](C)[C@H](O)[C@@H](C)[C@@H](O)[C@@H](C)[C@H](OC(C)=O)[C@@H]1C [RIFAMPIN] | 0.057 (≈ 0.0693 µM) |  |  | 
